From ChEMBL document CHEMBL4251591, “Primaquine hybrids as promising antimycobacterial and antimalarial agents” (Eur J Med Chem, 2018)
In brackets after ≈: the same amount, converted by molar mass.

Columns and labels:
Mycobacterium avium = experiment: Antimycobacterial activity against Mycobacterium avium subsp. paratuberculosis CIT03 clinical isolate after 11 days by Alamar Blue assay; format: functional; conditions: CIT03, 264 h
[1] = system: Mycobacterium avium complex sp.; experiment: Antimycobacterial activity against Mycobacterium avium complex CIT19/06 clinical isolate after 5 days by Alamar Blue assay; format: functional; conditions: CIT19/06, 120 h
[2] = system: Mycobacterium tuberculosis; experiment: Antimycobacterial activity against Mycobacterium tuberculosis H37Ra ATCC 25177 after 7 days by Alamar Blue assay; format: functional; conditions: H37Ra ATCC 25177, 168 h
Method in brief: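 Log-phase culture washed and resuspended in supplemented Middlebrook 7H9GC broth, adjusted to McFarland No. 1, then diluted 1:20. Equal volumes of culture and DMSO-prepared compound dilutions were tested in duplicate for 7 days. 10% AlamarBlue was added, with 570/600 nm readings for background and after 24 h reincubation. Blue meant no growth, pink meant growth. MIC was the lowest concentration without visible growth.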

L6 = experiment: Cytotoxicity against rat L6 cells after 70 hrs by Alamar Blue-based assay; format: cell-based; conditions: L6, 70 h
Method in brief: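 Rat skeletal myoblast L-6 cells, 4000 per well, in RPMI 1640 with 10% FBS and L-glutamine. Eleven 3-fold serial dilutions spanning 100 to 0.002 were tested for 70 h. Alamar Blue was then added for 2 h and fluorescence read at ex 536 / em 588 nm. IC50 came from linear regression of sigmoid curves, averaged over two replicate experiments, with podophyllotoxin as control.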

Plasmodium berghei = experiment: Antimalarial activity against liver stage of firefly luciferase-expressing Plasmodium berghei infected in human HuH7 cells measured after 48 hrs post parasite addition by luciferase-based luminescence assay; format: functional, organism-based; conditions: Huh-7, 48 h
Method in brief: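 HuH7 hepatoma cells seeded at 1.0 × 10^4 per well the day before infection. Drug-containing medium was added 1 h before 1.0 × 10^4 sporozoites, followed by centrifugation at 1800 × g for 5 min. Infection load was read by bioluminescence 48 h later, and host viability by CellTiter-Blue. IC50 came from nonlinear regression of normalized dose-response curves.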

HEK293 = experiment: Cytotoxicity against human HEK293 cells; format: cell-based

COc1cc(NC(C)CCCNC(=O)NCCCC(C)Nc2cc(OC)cc3cccnc23)c2ncccc2c1 (configuration not stated)
MIC (Mycobacterium avium): 128 µg/mL (≈ 235 µM)
MIC [1]: 256 µg/mL (≈ 470 µM)
MIC [2]: 128 µg/mL (≈ 235 µM)
IC50 (L6): > 100 µg/mL

COc1ccc(/C=C/C(=O)NCCCC(C)Nc2cc(OC)cc3cccnc23)cc1 (configuration not stated)
MIC (Mycobacterium avium): 64 µg/mL (≈ 153 µM)
MIC [1]: 128 µg/mL (≈ 305 µM)
MIC [2]: 64 µg/mL (≈ 153 µM)
IC50 (L6): > 100 µg/mL

COc1cc(NC(C)CCCNC(=O)/C=C/c2ccccc2)c2ncccc2c1 (configuration not stated)
MIC (Mycobacterium avium): 16 µg/mL (≈ 41.1 µM)
MIC [1]: 32 µg/mL (≈ 82.2 µM)
MIC [2]: 16 µg/mL (≈ 41.1 µM)

COc1cc(NC(C)CCCNC(=O)/C=C/c2ccc(Cl)cc2)c2ncccc2c1 (configuration not stated)
MIC (Mycobacterium avium): 64 µg/mL (≈ 151 µM)
MIC [1]: 128 µg/mL (≈ 302 µM)
MIC [2]: 64 µg/mL (≈ 151 µM)

COc1ccc(/C(=N/NC(=O)NNC(=O)NCCCC(C)Nc2cc(OC)cc3cccnc23)c2ccccc2)cc1 (configuration not stated)
MIC (Mycobacterium avium): 4 µg/mL (≈ 7.02 µM)
MIC [1]: 16 µg/mL (≈ 28.1 µM)
MIC [2]: 2 µg/mL (≈ 3.51 µM)

COc1cc(NC(C)CCCNC(=O)NNC(=O)N(C)C(c2ccccc2)c2ccccc2)c2ncccc2c1 (configuration not stated)
MIC (Mycobacterium avium): 64 µg/mL (≈ 118 µM)
MIC [1]: 64 µg/mL (≈ 118 µM)
MIC [2]: 64 µg/mL (≈ 118 µM)

COc1ccc(C(=NNC(=O)NNC(=O)NCCCC(C)Nc2cc(OC)cc3cccnc23)c2ccc(OC)cc2)cc1 (configuration not stated)
MIC (Mycobacterium avium): 4 µg/mL (≈ 6.67 µM)
IC50 (Plasmodium berghei): 82.8 nM
MIC [1]: 16 µg/mL (≈ 26.7 µM)
MIC [2]: 2 µg/mL (≈ 3.34 µM)

COc1cc(NC(C)CCCNC(=O)NNC(=O)NCCCC(C)Nc2cc(OC)cc3cccnc23)c2ncccc2c1 (configuration not stated)
MIC (Mycobacterium avium): 4 µg/mL (≈ 6.64 µM)
MIC [1]: 16 µg/mL (≈ 26.5 µM)
MIC [2]: 2 µg/mL (≈ 3.32 µM)

COc1cc(NC(C)CCCNC(=O)NNC(=O)Nc2ccc(Cl)c(C(F)(F)F)c2)c2ncccc2c1 (configuration not stated)
MIC (Mycobacterium avium): 2 µg/mL (≈ 3.71 µM)
MIC [1]: 2 µg/mL (≈ 3.71 µM)
MIC [2]: 2 µg/mL (≈ 3.71 µM)
IC50 (L6): 30 µg/mL (≈ 55.7 µM)

COc1cc(NC(C)CCCNC(=O)NNC(=O)NCCCO)c2ncccc2c1 (configuration not stated)
MIC (Mycobacterium avium): 256 µg/mL (≈ 612 µM)
MIC [1]: 256 µg/mL (≈ 612 µM)
MIC [2]: 256 µg/mL (≈ 612 µM)

COc1cc(NC(C)CCCNC(=O)NNC(=O)NCCCCCO)c2ncccc2c1 (configuration not stated)
MIC (Mycobacterium avium): 256 µg/mL (≈ 573 µM)
MIC [1]: 256 µg/mL (≈ 573 µM)
MIC [2]: 256 µg/mL (≈ 573 µM)

COc1cc(NC(C)CCCNC(=O)NNC(=O)N(CCO)CCO)c2ncccc2c1 (configuration not stated)
MIC (Mycobacterium avium): 256 µg/mL (≈ 571 µM)
MIC [1]: 256 µg/mL (≈ 571 µM)
MIC [2]: 256 µg/mL (≈ 571 µM)

COc1cc(NC(C)CCCNC(=O)N(C)C(c2ccccc2)c2ccccc2)c2ncccc2c1 (configuration not stated)
MIC (Mycobacterium avium): 128 µg/mL (≈ 265 µM)
MIC [1]: 128 µg/mL (≈ 265 µM)
MIC [2]: 128 µg/mL (≈ 265 µM)
IC50 (L6): 80.5 µg/mL (≈ 167 µM)

COc1cc(NC(C)CCCNC(=O)NC(c2ccccc2)c2ccc(Cl)cc2)c2ncccc2c1 (configuration not stated)
MIC (Mycobacterium avium): 128 µg/mL (≈ 254 µM)
MIC [1]: 128 µg/mL (≈ 254 µM)
MIC [2]: 128 µg/mL (≈ 254 µM)

COc1ccc(/C(=N/NC(=O)NCCCC(C)Nc2cc(OC)cc3cccnc23)c2ccccc2)cc1 (configuration not stated)
MIC (Mycobacterium avium): 128 µg/mL (≈ 250 µM)
MIC [1]: 256 µg/mL (≈ 500 µM)
MIC [2]: 128 µg/mL (≈ 250 µM)
IC50 (L6): > 100 µg/mL

COc1ccc(C(=NNC(=O)NCCCC(C)Nc2cc(OC)cc3cccnc23)c2ccc(OC)cc2)cc1 (configuration not stated)
MIC (Mycobacterium avium): 128 µg/mL (≈ 236 µM)
MIC [1]: 256 µg/mL (≈ 473 µM)
MIC [2]: 128 µg/mL (≈ 236 µM)
IC50 (L6): > 100 µg/mL

COc1cc(NC(C)CCCNC(=O)Nc2ccc(Cl)c(C(F)(F)F)c2)c2ncccc2c1 (configuration not stated)
MIC (Mycobacterium avium): 16 µg/mL (≈ 33.3 µM)
MIC [1]: 16 µg/mL (≈ 33.3 µM)
MIC [2]: 16 µg/mL (≈ 33.3 µM)

COc1cc(NC(C)CCCNC(=O)NN)c2ncccc2c1 (configuration not stated)
MIC (Mycobacterium avium): 32 µg/mL (≈ 101 µM)
MIC [1]: 32 µg/mL (≈ 101 µM)
MIC [2]: 32 µg/mL (≈ 101 µM)

COc1cc(NC(C)CCCNC(=O)Nc2cccc(C(F)(F)F)c2)c2ncccc2c1 (configuration not stated)
MIC (Mycobacterium avium): 2 µg/mL (≈ 4.48 µM)
MIC [1]: 2 µg/mL (≈ 4.48 µM)
MIC [2]: 2 µg/mL (≈ 4.48 µM)
IC50 (L6): 150 µg/mL (≈ 336 µM)

COc1cc(NC(C)CCCNC(=O)Nc2ccc(O)cc2)c2ncccc2c1 (configuration not stated)
MIC (Mycobacterium avium): 128 µg/mL (≈ 324 µM)
MIC [1]: 256 µg/mL (≈ 649 µM)
MIC [2]: 128 µg/mL (≈ 324 µM)
IC50 (L6): 14.8 µg/mL (≈ 37.5 µM)

COc1cc(NC(C)CCCNC(=O)Nc2cc(C(F)(F)F)cc(C(F)(F)F)c2)c2ncccc2c1 (configuration not stated)
IC50 (HEK293): 7.67 µg/mL (≈ 14.9 µM)

COc1cc(NC(C)CCCNC(=O)NNC(=O)Nc2ccc(C(F)(F)F)cc2)c2ncccc2c1 (configuration not stated)
MIC (Mycobacterium avium): 128 µg/mL (≈ 254 µM)
IC50 (Plasmodium berghei): 74.9 nM
MIC [1]: 128 µg/mL (≈ 254 µM)
MIC [2]: 128 µg/mL (≈ 254 µM)

COc1cc(NC(C)CCCNC(=O)NNC(=O)Nc2ccc(F)cc2)c2ncccc2c1 (configuration not stated)
IC50 (Plasmodium berghei): 1870 nM

COc1cc(NC(C)CCCNC(=O)NNC(=O)Nc2cccc(O)c2)c2ncccc2c1 (configuration not stated)
MIC (Mycobacterium avium): 128 µg/mL (≈ 283 µM)
MIC [1]: 256 µg/mL (≈ 566 µM)
MIC [2]: 128 µg/mL (≈ 283 µM)

COc1cc(NC(C)CCCNC(=O)NNC(=O)Nc2ccc(Cl)cc2)c2ncccc2c1 (configuration not stated)
MIC (Mycobacterium avium): 128 µg/mL (≈ 272 µM)
IC50 (Plasmodium berghei): 42 nM
MIC [1]: 256 µg/mL (≈ 544 µM)
MIC [2]: 128 µg/mL (≈ 272 µM)

COc1cc(NC(C)CCCNC(=O)NNC(=O)Nc2cccc(Cl)c2)c2ncccc2c1 (configuration not stated)
MIC (Mycobacterium avium): 128 µg/mL (≈ 272 µM)
MIC [1]: 256 µg/mL (≈ 544 µM)
MIC [2]: 128 µg/mL (≈ 272 µM)

COc1cc(NC(C)CCCNC(=O)Nc2cccc(Cl)c2)c2ncccc2c1 (configuration not stated)
MIC (Mycobacterium avium): 16 µg/mL (≈ 38.7 µM)
MIC [1]: 16 µg/mL (≈ 38.7 µM)
MIC [2]: 16 µg/mL (≈ 38.7 µM)
IC50 (L6): 10 µg/mL (≈ 24.2 µM)

COc1cc(NC(C)CCCNC(=O)NNC(=O)Nc2cccc(F)c2)c2ncccc2c1 (configuration not stated)
MIC (Mycobacterium avium): 128 µg/mL (≈ 282 µM)
MIC [1]: 256 µg/mL (≈ 563 µM)
MIC [2]: 128 µg/mL (≈ 282 µM)
